Experiment [1] concerns the target Muscarinic acetylcholine receptor. Description: (§1) Binding activity against Muscarinic acetylcholine receptor in rat cortex, using [3H]QNB as a radioligand. It counts as tissue-based. Put shortly: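 Radioligand 250 pM (30.0 Ci/mmol). Competitor at final 10^-12 to 10^-3 M. 10 μM atropine defines nonspecific binding. Filtration on PEI-soaked GF/B filters, scintillation counting. Apparent Ki from one-site competitive nonlinear fit.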

Experiment [2] concerns the target Muscarinic receptor M1 and M2 (Rattus norvegicus) (UniProt P08482+P10980). Description: The agonist ratio as the ratio of Ki against [3H]QNB to that of [3H]-CD. It is filed as functional.
Experiment [3] concerns the target Muscarinic acetylcholine receptor. Description: Binding activity to the muscarinic acetylcholine receptor in rat cortex, assayed using [3H]CD as a radioligand. It counts as tissue-based. In a few lines:
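Male Wistar rat cerebral cortex homogenate in 10 mM Na/K phosphate pH 7.4, diluted 1:300 (wet wt/v), ~0.75 mg protein per 2.0 mL. 1 nM radioligand (55.5 Ci/mmol), prepared fresh in buffer. Competitor 10^-12 to 10^-3 M. Nonspecific binding with 10 μM atropine. Rapid filtration on PEI-treated filters, scintillation counting. Apparent Ki by one-site competitive nonlinear regression.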

The target is the same in experiment [4]. As to the kind of experiment: Binding activity to the muscarinic acetylcholine receptor in rat cortex, assayed using [3H]PZ as a radioligand. It is filed as tissue-based. In a few lines:
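Rat (male Wistar, 200-250 g) cortex homogenized in ice-cold Na/K phosphate buffer pH 7.4, diluted 1:400, ~0.55 mg protein per 2.0 mL. 0.1 nM radioligand (84.1 Ci/mmol), made fresh just before use. Unlabeled competitor at final 10^-12 to 10^-3 M. 10 μM atropine for nonspecific. Filtered, counted by liquid scintillation. One-site competitive fit gives apparent Ki.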

The target is the same in experiment [5]. Description: Binding activity to muscarinic acetylcholine receptor in rat heart, assayed using [3H]QNB as a radioligand in the presence of Gpp(NH)p. Put shortly:
(§2)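 Male Wistar rat heart ventricles flushed, minced, Polytron-homogenized in 10 mM Na/K phosphate pH 7.4, spun 48000 g 15 min 4 °C, resuspended, gauze-filtered, diluted 1:750, 0.15-0.2 mg protein/2.0 mL. 10 μM Gpp(NH)p added to homogenate for line 3. Competitor 10^-12 to 10^-3 M. 10 μM atropine nonspecific. Filtration, scintillation counting. Ki from one-site fit.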

Experiment [6] shares this target. As to the kind of experiment: Binding activity to muscarinic acetylcholine receptor in rat heart, assayed using [3H]-QNB as a radioligand. Put shortly: as §2
The target in experiment [7] is T1, Muscarinic acetylcholine receptor M1 (Rattus norvegicus) (UniProt P08482).
T1 sequence (whole entry): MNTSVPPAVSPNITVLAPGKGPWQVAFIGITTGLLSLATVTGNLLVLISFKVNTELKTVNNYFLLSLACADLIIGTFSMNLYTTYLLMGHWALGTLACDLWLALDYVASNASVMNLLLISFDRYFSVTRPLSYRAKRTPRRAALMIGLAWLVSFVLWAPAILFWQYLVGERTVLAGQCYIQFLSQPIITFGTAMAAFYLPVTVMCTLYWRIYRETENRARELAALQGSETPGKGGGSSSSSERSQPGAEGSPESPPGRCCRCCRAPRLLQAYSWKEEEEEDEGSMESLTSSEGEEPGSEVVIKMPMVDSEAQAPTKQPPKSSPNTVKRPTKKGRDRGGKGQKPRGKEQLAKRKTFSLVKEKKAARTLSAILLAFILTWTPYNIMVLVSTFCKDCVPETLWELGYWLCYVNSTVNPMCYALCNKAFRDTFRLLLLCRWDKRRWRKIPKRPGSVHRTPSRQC
As to the kind of experiment: Muscarinic 1 receptor agonistic activity as the selectivity ratio of Ki against [3H]-QNB to that of [3H]PZ. It counts as functional.

Experiment [8] deals with T1, Muscarinic acetylcholine receptor M1 (Rattus norvegicus). As to the kind of experiment: Muscarinic 1 receptor agonistic activity as the selectivity ratio of Ki against [3H]-QNB+ Gpp(NH)p to that of [3H]PZ. It counts as functional.
For experiment [9], the target named is T2, Muscarinic acetylcholine receptor M2 (Rattus norvegicus) (UniProt P10980).
T2 sequence (whole entry): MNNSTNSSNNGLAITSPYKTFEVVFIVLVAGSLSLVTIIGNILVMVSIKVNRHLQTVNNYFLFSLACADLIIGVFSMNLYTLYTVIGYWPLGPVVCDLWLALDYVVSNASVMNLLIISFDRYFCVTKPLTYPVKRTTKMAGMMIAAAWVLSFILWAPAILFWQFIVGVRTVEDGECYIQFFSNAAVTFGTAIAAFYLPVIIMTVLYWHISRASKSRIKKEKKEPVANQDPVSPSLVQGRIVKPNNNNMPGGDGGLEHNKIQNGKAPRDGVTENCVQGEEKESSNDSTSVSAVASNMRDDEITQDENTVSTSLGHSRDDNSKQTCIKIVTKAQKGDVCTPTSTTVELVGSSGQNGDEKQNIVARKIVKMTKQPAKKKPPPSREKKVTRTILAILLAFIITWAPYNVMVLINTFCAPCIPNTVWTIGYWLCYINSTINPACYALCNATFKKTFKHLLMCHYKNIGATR
As to the kind of experiment: Muscarinic 2 receptor agonistic activity was determined as the selectivity ratio of Ki against [3H]QNB+ Gpp(NH)p to that of [3H]QNB. It counts as functional.

Experiment [10] concerns the target Muscarinic acetylcholine receptor. The description is as §1. It is filed as tissue-based. Put shortly:
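Competitor at final 10^-12 to 10^-3 M. 10 μM atropine defines nonspecific binding. Filtration on PEI-soaked GF/B filters, scintillation counting. Apparent Ki from one-site competitive nonlinear fit.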
This is another data set of the same source.

Molecules are shown by their SMILES.

Broadly, the Ki is a measure of affinity in units of concentration, obtained from inhibition or displacement.

With `O=CN1CCC[C@H]1C#CCN1CCCC1`, the inhibition constant Ki amounted to 4.59 µM in [1]; 4.88 µM in [3]; 1.23 µM in [4]; 77 µM in [5]; 7.62 µM in [6]. Moreover, the Ratio in experiment [2] came out at 1; in [7], 6.2; in experiment [8], 62; in experiment [9], 10.

As to `CC(=O)N1CCC[C@H]1C#CCN(C)C`, the Ki in experiment [1] is 48.9 µM; in experiment [3], 15.5 µM; in [4], 40 µM; in [5] it was 175 µM; in experiment [6], 51.7 µM. For the same compound, the Ratio in [2] was determined as 3.2; in experiment [7], 1.3; in experiment [8], 4.4; in experiment [9], 3.4.

For `CC(=O)N1CCC[C@H]1C#CC[N+](C)(C)C`, the Ki in [1] was 20.9 µM; in experiment [3] it was 4.15 µM; in experiment [4], 13.9 µM; in [5] it was 47.1 µM; in [6] it was 16.4 µM. Moreover, the Ratio came out at 5 in experiment [2], 1.2 in experiment [7], 3.4 in experiment [8] and 2.9 in experiment [9].

For the compound `CN(C)CC#C[C@@H]1CCCN1.Cl.Cl`, the inhibition constant (Ki) amounted to 8.5 µM in [1]; 37.35 µM in experiment [3]; 13.2 µM in experiment [4]; 19.1 µM in experiment [5]; 20 µM in experiment [6]. Further, the Ratio in experiment [2] was determined as 0.2; in experiment [7], 1.5; in experiment [8] it was 1.4; in [9], 1.

For `CC(=O)N1CCC[C@H]1C#CCN1CCCC1.Cl`, the inhibitory constant (Ki) was 4.96 µM in experiment [1]; 2.55 µM in experiment [3]; 2.06 µM in [4]; 22.6 µM in [5]; 15.5 µM in experiment [6]. Moreover, the Ratio was 1.9 in [2], 7.5 in [7], 11 in experiment [8] and 1.5 in experiment [9].

As for `C(#C[C@@H]1CCCN1)CN1CCCC1.Cl.Cl`, the inhibition constant (Ki) in experiment [1] was 2.8 µM; in [3], 5.67 µM; in [4], 2.22 µM; in experiment [5], 2.08 µM; in [6], 1.55 µM. For the same compound, the Ratio in experiment [2] was found to be 0.5; in [7], 0.7; in [8] it was 0.9; in experiment [9] it was 1.3.

As to `COC(=O)N1CCC[C@H]1C#CCN1CCCC1`, the Ratio in experiment [2] worked out at 0.4; in experiment [7], 3; in [8], 3.9; in experiment [9], 1.3. Also, the inhibition constant (Ki) in [3] amounted to 1.44 µM; in [4] it was 1.48 µM; in [10], 0.62 µM; in experiment [5], 5.75 µM; in experiment [6], 4.42 µM.

Regarding `CN(C)CC#C[C@H]1CCCN1.Cl.Cl`, the Ratio in experiment [2] came out at 0.5; in experiment [7], 1.1; in experiment [8], 1.2; in experiment [9], 1. Further, the Ki came to 37.08 µM in experiment [3]; 25.2 µM in experiment [4]; 18.7 µM in experiment [10]; 29.3 µM in experiment [5]; 28.5 µM in [6].

Values taken from ChEMBL document CHEMBL1125029, “Chemical and biochemical studies of 2-propynylpyrrolidine derivatives. Restricted-rotation analogues of N-methyl-N-(1-methyl-4-pyrrolidino-2-butynyl)acetamide (BM-5)” (J Med Chem, 1990).
